From ChEMBL document CHEMBL4765302, “Design, synthesis and biological evaluation of novel histone deacetylase1/2 (HDAC1/2) and cyclin-dependent Kinase2 (CDK2) dual inhibitors against malignant cancer” (Eur J Med Chem, 2020)

Assays:
HCT-116 [1] = assay: Antiproliferative activity against human HCT-116 cells assessed as reduction in cell growth at 2 uM incubated for 72 hrs by CCK-8 assay relative to control; type: functional
HCT-116 [2] = assay: Antiproliferative activity against human HCT-116 cells assessed as reduction in cell growth at 8 uM incubated for 72 hrs by CCK-8 assay relative to control; type: functional
HepG2 [3] = assay: Antiproliferative activity against human HepG2 cells assessed as reduction in cell growth at 2 uM incubated for 72 hrs by CCK-8 assay relative to control; type: functional
HepG2 [4] = assay: Antiproliferative activity against human HepG2 cells assessed as reduction in cell growth at 8 uM incubated for 72 hrs by CCK-8 assay relative to control; type: functional
NCI-H460 [5] = assay: Antiproliferative activity against human H460 cells assessed as reduction in cell growth at 2 uM incubated for 72 hrs by CCK-8 assay relative to control; type: functional
NCI-H460 [6] = assay: Antiproliferative activity against human H460 cells assessed as reduction in cell growth at 8 uM incubated for 72 hrs by CCK-8 assay relative to control; type: functional
Histone deacetylase 1 = Histone deacetylase 1 (Homo sapiens, UniProt Q13547); assay: Inhibition of recombinant human HDAC1 at 10 uM using SIRT1 as substrate incubated for 10 mins followed by substrate addition and measured after 30 mins by fluorescence based assay relative to control; settings: time 40.0 min
How it was run: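 Enzyme inhibition of HDAC1 measured at a single concentration of 10 µM, tested alongside the cell-growth screen.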

NCI-H460 [7] = assay: Antiproliferative activity against human NCI-H460 cells assessed as reduction in cell growth incubated for 72 hrs by CCK-8 assay; type: functional, cell-based; settings: NCI-H460, 72 h
How it was run: (§1)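 IC50 by CCK-8 assay across five solid-tumour lines (HCT116, HepG2, H460, HeLa, A375). Run only for compounds chosen after the single-concentration screen, with CS055 and roscovitine as references.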

A-375 = assay: Antiproliferative activity against human A-375 cells assessed as reduction in cell growth incubated for 72 hrs by CCK-8 assay; type: functional, cell-based; settings: A-375, 72 h; how it was run: as §1
HepG2 [8] = assay: Antiproliferative activity against human HepG2 cells assessed as reduction in cell growth incubated for 72 hrs by CCK-8 assay; type: functional, cell-based; settings: HepG2, 72 h; how it was run: as §1
HCT-116 [9] = assay: Antiproliferative activity against human HCT-116 cells assessed as reduction in cell growth incubated for 72 hrs by CCK-8 assay; type: functional, cell-based; settings: HCT-116, 72 h; how it was run: as §1
HeLa = assay: Antiproliferative activity against human HeLa cells assessed as reduction in cell growth incubated for 72 hrs by CCK-8 assay; type: functional, cell-based; how it was run: as §1

Histone deacetylase 1, sequence (Q13547 whole entry): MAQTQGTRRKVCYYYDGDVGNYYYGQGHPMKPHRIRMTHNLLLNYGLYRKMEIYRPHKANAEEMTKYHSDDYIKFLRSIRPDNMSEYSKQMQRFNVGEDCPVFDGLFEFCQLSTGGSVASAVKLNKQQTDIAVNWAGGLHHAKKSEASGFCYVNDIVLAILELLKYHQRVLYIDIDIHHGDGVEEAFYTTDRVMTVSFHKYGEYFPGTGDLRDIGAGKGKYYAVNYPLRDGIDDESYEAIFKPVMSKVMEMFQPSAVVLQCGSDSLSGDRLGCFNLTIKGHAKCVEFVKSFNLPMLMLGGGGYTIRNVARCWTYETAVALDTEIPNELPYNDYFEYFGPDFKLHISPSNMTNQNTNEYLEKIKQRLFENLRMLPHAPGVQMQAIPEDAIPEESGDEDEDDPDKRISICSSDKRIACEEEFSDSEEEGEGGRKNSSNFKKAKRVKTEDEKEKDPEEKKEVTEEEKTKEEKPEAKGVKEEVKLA

Structure (SMILES)	inhibition at 2 µM (HCT-116 [1]) [%]	inhibition at 8 µM (HCT-116 [2]) [%]	inhibition at 2 µM (HepG2 [3]) [%]	inhibition at 8 µM (HepG2 [4]) [%]	inhibition at 2 µM (NCI-H460 [5]) [%]	inhibition at 8 µM (NCI-H460 [6]) [%]	inhibition (Histone deacetylase 1) [%]	IC50 (NCI-H460 [7]) [nM]	IC50 (A-375) [nM]	IC50 (HepG2 [8]) [nM]	IC50 (HCT-116 [9]) [nM]	IC50 (HeLa) [nM]
CCCCn1cnc2c(Nc3cccc(Cl)c3)nc(NCCOCc3ccc(/C=C/C(=O)Nc4ccccc4N)cc3)nc21	4.76	10.8	20.4	30.4	25.7	51.1	24.6	–	–	–	–	–
Nc1ccccc1NC(=O)c1ccc(Cn2cnc3c(Nc4cccc(OC(F)(F)F)c4)nc(Cl)nc32)cc1	1.6	46.6	1.88	31.2	47.7	62.4	37.4	–	–	–	–	–
Nc1ccccc1NC(=O)/C=C/c1ccc(Cn2cnc3c(Nc4cccc(OC(F)(F)F)c4)nc(Cl)nc32)cc1	2.8	5.23	16.2	37.6	2.1	66.7	40.3	–	–	–	–	–
Nc1ccccc1NC(=O)/C=C/c1ccc(Cn2cnc3c(NCc4ccccc4)nc(Cl)nc32)cc1	2.85	17.4	11.5	37.7	4.62	49.1	22.5	–	–	–	–	–
Nc1ccccc1NC(=O)c1ccc(Cn2cnc3c(N4CCOCC4)nc(Cl)nc32)cc1	77.7	80.7	56.9	71.3	5.05	47	93.2	6090	2680	2820	450	2030
Nc1ccccc1NC(=O)c1ccc(CNc2nc(Cl)nc3c2ncn3Cc2ccccc2)cc1	7.7	11.4	5.01	5.32	43.8	46.4	27.6	–	–	–	–	–
COC(CCn1cnc2c(NCc3ccc(C(=O)Nc4ccccc4N)cc3)nc(Cl)nc21)OC	6.39	11.9	8.52	34.2	43.7	51.2	29.5	–	–	–	–	–
Nc1ccccc1NC(=O)c1ccc(Cn2cnc3c(Nc4cccc(Cl)c4)nc(Cl)nc32)cc1	56.2	78.4	29.9	66.7	10.3	67	61.3	6580	6080	9800	2340	11300
CC1CCN(c2nc(Cl)nc3c2ncn3Cc2ccc(/C=C/C(=O)Nc3ccccc3N)cc2)CC1	4.24	26.9	8.73	32.2	8.24	10.8	4.87	–	–	–	–	–
CC(C)n1cnc2c(NCc3ccc(C(=O)Nc4ccccc4N)cc3)nc(Cl)nc21	73.2	76	63.8	74.4	54.1	80.5	89.7	3410	2170	3320	800	2130
Nc1ccccc1NC(=O)/C=C/c1ccc(Cn2cnc3c(Nc4cccc(Cl)c4)nc(Cl)nc32)cc1	12.9	15.8	35.8	49.3	7.11	29.4	23.6	–	–	–	–	–
Nc1ccccc1NC(=O)c1ccc(Cn2cnc3c(Nc4ccc(-c5ccccn5)cc4)nc(Cl)nc32)cc1	69.5	73.7	11.5	41.2	18.1	30.8	43.9	18400	18500	30000	1250	> 20000
Nc1ccccc1NC(=O)/C=C/c1ccc(Cn2cnc3c(NC4CCCCC4)nc(Cl)nc32)cc1	3.34	18.7	3.83	42.6	8.09	24.9	28.2	–	–	–	–	–
Nc1ccccc1NC(=O)/C=C/c1ccc(Cn2cnc3c(Nc4ccccc4)nc(Cl)nc32)cc1	7.75	30.9	16.4	41.9	2.05	28.7	14.8	–	–	–	–	–
CN1CCN(c2nc(Cl)nc3c2ncn3Cc2ccc(C(=O)Nc3ccccc3N)cc2)CC1	71.6	72.8	60.4	75	13.4	55	80.5	6160	1600	2010	310	1170
Cc1ccc(Nc2nc(Cl)nc3c2ncn3Cc2ccc(/C=C/C(=O)Nc3ccccc3N)cc2)cc1	0.27	15	33.6	43	31.3	51.3	41.8	–	–	–	–	–
CCCn1cnc2c(NCc3ccc(C(=O)Nc4ccccc4N)cc3)nc(Cl)nc21	28.5	29.6	12.4	14.1	31	39.2	11.4	–	–	–	–	–
CCCCn1cnc2c(NCc3ccc(C(=O)Nc4ccccc4N)cc3)nc(Cl)nc21	4.89	40.9	6.8	19.6	19.7	23.7	9.56	–	–	–	–	–
Nc1ccccc1NC(=O)c1ccc(CNc2nc(Cl)nc3c2ncn3C2CCCC2)cc1	75.6	80.6	54.7	74.9	–	57.4	90.9	5780	2790	3430	850	3020
Nc1ccccc1NC(=O)/C=C/c1ccc(Cn2cnc3c(N4CCOCC4)nc(Cl)nc32)cc1	17.8	55.4	19	40.9	1.24	37.9	25.7	–	–	–	–	–
